Measurements reported in ChEMBL document CHEMBL1138387, “Hemodynamic effects of potent and selective JNK inhibitors in anesthetized rats: implication for targeting protein kinases in metabolic diseases” (Bioorg Med Chem Lett, 2007).

Experiments:
Rattus norvegicus [1] = assay: Hemodynamic effect in anesthetized Sprague-Dawley rat assessed as decrease in mean arterial pressure at 10 mg/kg after 90 mins; assay type: functional, Artery; parameters: scale not given: the % may be the effect or the level left
Outline: (§1)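 Inactin-anesthetized rats; femoral artery catheters for MAP, HR and blood sampling; femoral vein for dosing and saline; LV transducer catheter for LVP/dP/dt. PVR = MAP/PBF. After 30-min control period, vehicle (10% DMSO/PEG400, 1 mL/kg) or compound infused i.v. as three ascending doses, 3, 10, 30 mg/kg, each over 30 min. Changes versus time 0 baseline; mean of three animals.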

[2] = Drug level in anesthetized Sprague-Dawley rat assessed end of infusion plasma concentration at 10 mg/kg after 90 mins; assay type: ADME, organism-based; parameters: dose 10 mg/kg; details: iv; outline: as §1
Rattus norvegicus [3] = assay: Hemodynamic effect in anesthetized Sprague-Dawley rat assessed as increase in cardiac contractility at 10 mg/kg after 90 mins; assay type: functional, Heart; outline: as §1
Rattus norvegicus [4] = assay: Hemodynamic effect in anesthetized Sprague-Dawley rat assessed as decrease in peripheral vascular resistance at 10 mg/kg after 90 mins; assay type: functional; parameters: scale not given: the % may be the effect or the level left; outline: as §1
[5] = molecular target: Mitogen-activated protein kinase 8 (Homo sapiens, UniProt P45983); assay: Inhibition of JNK1
Rattus norvegicus [6] = assay: Hemodynamic effect in anesthetized Sprague-Dawley rat assessed as decrease in heart rate at 10 mg/kg after 90 mins; assay type: functional; parameters: scale not given: the % may be the effect or the level left; outline: as §1

Sequence of Mitogen-activated protein kinase 8 (P45983 whole entry): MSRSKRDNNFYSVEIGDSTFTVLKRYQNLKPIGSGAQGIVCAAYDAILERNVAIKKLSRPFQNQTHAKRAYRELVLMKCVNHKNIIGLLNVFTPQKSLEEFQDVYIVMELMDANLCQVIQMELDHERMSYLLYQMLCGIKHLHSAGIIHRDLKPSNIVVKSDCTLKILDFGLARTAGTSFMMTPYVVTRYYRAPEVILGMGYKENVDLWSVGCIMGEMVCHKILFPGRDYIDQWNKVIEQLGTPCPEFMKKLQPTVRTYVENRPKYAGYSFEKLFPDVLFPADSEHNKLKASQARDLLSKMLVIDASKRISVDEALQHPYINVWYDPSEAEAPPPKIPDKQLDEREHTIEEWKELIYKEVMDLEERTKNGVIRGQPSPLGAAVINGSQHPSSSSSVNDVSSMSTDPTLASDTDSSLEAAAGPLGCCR

| Structure (SMILES) | Activity (Rattus norvegicus [1]) | concentration at 1.5 h [2] | Activity (Rattus norvegicus [3]) | Activity (Rattus norvegicus [4]) | IC50 [5] | Activity (Rattus norvegicus [6]) |
| --- | --- | --- | --- | --- | --- | --- |
| CS(=O)(=O)c1ccc(CNC(=O)c2cc(N)c(C#N)c(-c3ccsc3)n2)cc1 | 23% |  |  |  |  |  |
| CC(C)Oc1nc(C(=O)N(C)Cc2ccc(S(C)(=O)=O)cc2)cc(N)c1C#N |  | 23600 ng/mL | 41% | 46% | 6400 nM |  |
| CCOc1nc(C(=O)NCCNc2ccc([N+](=O)[O-])cn2)cc(N)c1C#N | 20% |  | 12% |  | 61 nM |  |
| CCOc1nc(C(=O)NCc2ccc([S+]([O-])c3ccccc3)cc2)cc(N)c1C#N (stereo not drawn) | 24% |  | 24% |  | 50 nM |  |
| COc1cc[nH]c1/C=C1\C(=O)Nc2cccc(C#CC(O)c3ccc(OCCCN(C)C)cc3)c21 (stereo not drawn) | 23% |  | -20% |  | 34 nM | 11% |
| CS(=O)(=O)c1ccc(CNC(=O)c2cc(N)c(C#N)c(OCC3CC3)n2)cc1 | 24% | 8200 ng/mL |  |  |  |  |
| CS(=O)(=O)c1ccc(CNC(=O)c2cc(N)c(C#N)c(NC3CCCC3)n2)cc1 | 18% | 10500 ng/mL | 13% |  |  | 6% |
| CCOc1nc(C(=O)NCc2ccc(S(C)(=O)=O)cc2)cc(N)c1Cl | 20% | 14700 ng/mL | <15% | 51% |  | <15% |
| CCOc1nc(C(=O)NCc2ccc(S(=O)(=O)c3ccccc3)cc2)cc(N)c1C#N | 24% |  |  |  | 130 nM | 11% |
| CC(C)Oc1nc(C(=O)NCc2ccc(S(C)(=O)=O)cc2)cc(O)c1C#N | <15% | 39900 ng/mL |  |  | > 10000 nM |  |
| CCOc1nc(C(=O)NCc2cnccc2Cl)cc(N)c1C#N | 23% |  | < -15% |  | 30 nM |  |
| CCOc1nc(C(=O)NCc2ccc(S(C)(=O)=O)cc2)cc(N)c1C#N | 41% | 19300 ng/mL | <15% | 25% |  | <15% |
| CCCn1c(C2CCNCC2)nc(-c2ccc(Cl)c(Cl)c2)c1-c1ccnc(NC2CCCCC2)n1 | 30% | 9000 ng/mL |  |  |  | 22% |
